Experimental data published in ChEMBL document CHEMBL1687840, “Vancomycin bonded to bone grafts prevents bacterial colonization” (Antimicrob Agents Chemother, 2011).
Calls of active or inactive are those of the source. The calls are words filed in the database; no cut-off is given here.

What was measured:
[1] = Stability of the human bone graft-bound drug in phosphate buffer saline after 7 days by immunofluorescent staining; type: ADME; conditions: 168 h
In short: (§1)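 About 10 mg modified allograft held 7 days at 37°C in 1 ml water, PBS, DMEM-F-12 with 10% FBS, or S. aureus in TSB (bacteria removed by 30 min sonication in 1% SDS), or kept dry in air; then PBS-washed, blocked in 10% FBS/PBS 1 h, rabbit anti-VAN IgG 1:500 at 4°C 12 h, Alexa Fluor 488 anti-rabbit 1:1,000 RT 1 h, viewed by epifluorescence.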

[2] = Cytotoxicity in human FOB on drug treated bone allograft assessed as morphological changes after 48 hrs by propidium iodide staining
In short: (§2)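 Cortical allograft pieces (1 × 1 cm; 70% ethanol, PBS and medium rinses, 10 min UV) seeded with 1 ml of 50,000 cells/ml hFOB in DMEM-F-12 with 10% FBS; after 48 h fixed (4% paraformaldehyde), permeabilized (0.1% Triton X-100), stained with Alexa 488-phalloidin and propidium iodide 30 min RT, imaged by confocal microscopy.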

Staphylococcus aureus [3] = test: Antibacterial activity against Staphylococcus aureus Xen36 infected in drug treated human morselized bone allograft assessed as inhibition of biofilm formation after 12 hrs by confocal laser scanning microscopy; type: functional, organism-based
In short: (§3)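 Allograft morsels challenged with S. aureus (1 ml, 1 × 10^4 CFU/ml) in TSB at 37°C without agitation for 5 or 12 h, washed three times in PBS, stained with Live/Dead BacLight (20 min, RT), imaged by confocal laser scanning microscopy with Z-plane optical sectioning and reconstruction.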

[4] = Cytotoxicity in human FOB on drug treated bone allograft assessed as release of lactate dehydrogenase after 3 days; conditions: 72 h
In short: (§4)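 hFOB cells grown on flat cortical allograft 1 or 3 days; LDH released into medium measured with Tox-7 kit, given as percentage of released over total cellular LDH, normalized to day 1 controls; at least three experiments, means ± standard errors.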

[5] = Cytotoxicity in human FOB on drug treated bone allograft assessed as increase of protein level after 1 day; conditions: 24 h
In short: (§5)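 hFOB cells cultured on sterilized flat cortical allograft in DMEM-F-12 with 10% FBS for 1 or 3 days, lysed with M-PER buffer 30 min with shaking; total protein by Bradford assay as index of adhesion and proliferation; at least three experiments, means ± standard errors.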

[6] = Cytotoxicity in human FOB on drug treated bone allograft assessed as increase of protein level after 3 days; conditions: 72 h; in short: as §5
[7] = Cytotoxicity in human FOB on drug treated bone allograft assessed as release of lactate dehydrogenase after 1 day; conditions: 24 h; in short: as §4
[8] = Stability of the human bone graft-bound drug 7 days after incubation with Staphylococcus aureus in trypticase soy broth by immunofluorescent staining; type: ADME; conditions: 168 h; in short: as §1
Homo sapiens = species on record: Homo sapiens; test: Binding affinity to human morselized allograft bone by immunohistochemical analysis
In short: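 Human cancellous/cortical bone granules (0.5–2.0 mm), EDTA-treated, with covalently coupled VAN and washed until eluent gave no S. aureus disk-diffusion inhibition. PBS-washed ×3, blocked 1 h in 10% FBS/PBS, rabbit anti-VAN IgG (1:500) 12 h at 4°C, Alexa 488 anti-rabbit (1:1,000) 1 h RT, epifluorescence read-out. Uncoupled bone as control.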

[9] = Stability of the human bone graft-bound drug in water after 7 days by immunofluorescent staining; type: ADME; conditions: 168 h; in short: as §1
Staphylococcus aureus [10] = test: Antibacterial activity against Staphylococcus aureus Xen36 infected in drug treated human morselized bone allograft assessed as inhibition of biofilm formation after 6 hrs by scanning electron microscopy; type: functional, organism-based
In short: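 Allograft morsels exposed to S. aureus in TSB for 6 h, then examined by scanning electron microscopy at low magnification, ×1,500 and ×4,000 for adherent bacteria and biofilm.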

Escherichia coli = test: Antibacterial activity against Escherichia coli DH5[alpha] infected in drug treated human morselized bone allograft assessed as reduction of bacterial count after up to 12 hrs by colony counting; type: functional, organism-based
In short: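 Sterilized allograft granules (0.5–2.0 mm, human cancellous/cortical) incubated without agitation at 37°C in TSB with 1 ml of 1 × 10^4 CFU/ml bacteria (overnight TSB culture, 250 rpm, 37°C) for 2, 5, 8 or 12 h; washed three times with PBS, three more times, sonicated 5 min in 0.3% Tween 80/PBS, serially diluted, plated on Petrifilms and colonies counted; S. aureus shown as % of control per time point.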

[11] = Cytotoxicity in human FOB on drug treated bone allograft assessed as changes on cytoskeletal architecture after 48 hrs by propidium iodide staining; in short: as §2
Staphylococcus aureus [12] = test: Antibacterial activity against Staphylococcus aureus Xen36 infected in drug treated human morselized bone allograft assessed as inhibition of biofilm formation after 5 hrs by confocal laser scanning microscopy; type: functional, organism-based; in short: as §3
Staphylococcus aureus [13] = test: Antibacterial activity against Staphylococcus aureus Xen36 infected in drug treated human morselized bone allograft assessed as reduction of bacterial count after 12 hrs followed by additional 4 hrs in presence of 10 ug/ml of drug by colony counting; type: functional, organism-based
In short: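 Control or modified allograft incubated with S. aureus (1 ml, 10^4 CFU/ml) in TSB 12 h, either with 10 μg/ml solution VAN added alongside inoculum, or washed, transferred and given 4 h in TSB with 10 μg/ml VAN; after 16 h total, washed, adherent bacteria sonicated off, plated and counted, expressed as % of control per condition.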

[14] = Stability of the human bone graft-bound drug in dulbecco modified eagle medium after 7 days by immunofluorescent staining; type: ADME; conditions: 168 h; in short: as §1
[15] = Stability of the human bone graft-bound drug in air after 7 days by immunofluorescent staining; type: ADME; conditions: 168 h; in short: as §1

CN[C@H](CC(C)C)C(=O)N[C@H]1C(=O)N[C@@H](CC(N)=O)C(=O)N[C@H]2C(=O)N[C@H]3C(=O)N[C@H](C(=O)N[C@H](C(=O)O)c4cc(O)cc(O)c4-c4cc3ccc4O)[C@H](O)c3ccc(c(Cl)c3)Oc3cc2cc(c3O[C@@H]2O[C@H](CO)[C@@H](O)[C@H](O)[C@H]2O[C@H]2C[C@](C)(N)[C@H](O)[C@H](C)O2)Oc2ccc(cc2Cl)[C@H]1O [VANCOMYCIN]
Stability [1]: Stable | Activity [2]: Non-toxic | Activity (Staphylococcus aureus [3]): Active | Activity [4]: Non-toxic | Activity [5]: Toxic | Activity [6]: Non-toxic | Activity [7]: Non-toxic | Stability [8]: Stable | Activity (Homo sapiens): Active | Stability [9]: Stable | Activity (Staphylococcus aureus [10]): Active | Activity (Escherichia coli): inactive | Activity [11]: Non-toxic | Activity (Staphylococcus aureus [12]): Active | Activity (Staphylococcus aureus [13]): Active | Stability [14]: Stable | Stability [15]: Stable
